Calls of active or inactive are those of the source. The rule behind the calls is not given here.
Columns and labels:
Mus musculus [1] = test: Activity against chemically-induced skin papillomas in Swiss albino mouse assessed as change in total papilloma diameter at 80 mg/kg/day, ip administered five times per week for 2 weeks measured on day 14; type: functional; conditions: route intraperitoneal
Hamster [2] = test: Reversal of keratinized lesions in vitamin A deficient hamster tracheal organ culture assessed as cultures with keratin and keratohyaline granules at 0.1 uM after 7 days (reference value: 93%); type: functional, Cricetinae, Trachea
Hamster [3] = test: Reversal of keratinized lesions in vitamin A deficient hamster tracheal organ culture assessed as cultures with keratin and keratohyaline granules at 10 nM after 7 days (reference value: 93%); type: functional, Cricetinae, Trachea
[4] = Increase in RNA content in mouse epidermal cells at 1 uM after 3 days; type: functional
In short: (§1)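 Mouse skin epidermal cell cultures grown 3 days with retinoid added from Me2SO stock (final Me2SO ≤1.0%); controls received equivalent Me2SO and no retinoid. RNA measured; value is percentage increase over control cultures; 6–9 cultures per concentration.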

[5] = Increase in RNA content in mouse epidermal cells at 0.1 uM after 3 days; type: functional; in short: as §1
[6] = Increase in RNA content in mouse epidermal cells at 10 nM after 3 days; type: functional; in short: as §1
[7] = Increase in RNA content in mouse epidermal cells at 1 nM after 3 days; type: functional; in short: as §1
Mus musculus [8] = species on record: Mus musculus; test: Increase in DNA content in mouse epidermal cells; type: functional, cell-based
In short: (§2)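 Mouse skin epidermal cell cultures with retinoid added to the medium from Me2SO stock (final Me2SO ≤1.0%); controls given equivalent Me2SO; increase in DNA or protein content measured relative to cultures without retinoid.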

Mus musculus [9] = species on record: Mus musculus; test: Increase in protein content in mouse epidermal cells; type: functional, cell-based; in short: as §2
Mus musculus [10] = test: Activity against chemically-induced skin papillomas in Swiss albino mouse assessed as change in total papilloma diameter at 160 mg/kg/day, ip administered five times per week for 2 weeks measured on day 14; type: functional; conditions: route intraperitoneal
Hamster [11] = test: Reversal of keratinized lesions in vitamin A deficient hamster tracheal organ culture assessed as cultures with keratin and keratohyaline granules at 1 uM after 7 days (reference value: 93%); type: functional, Cricetinae, Trachea
Mus musculus [12] = test: Activity against chemically-induced skin papillomas in Swiss albino mouse assessed as change in total papilloma diameter at 40 mg/kg/day, ip administered five times per week for 2 weeks measured on day 14; type: functional; conditions: route intraperitoneal
Hamster [13] = test: Reversal of keratinized lesions in vitamin A deficient hamster tracheal organ culture assessed as cultures with keratin and keratohyaline granules at 1 nM after 7 days (reference value: 93%); type: functional, Cricetinae, Trachea
[14] = Increase in RNA content in mouse epidermal cells at 0.1 nM after 3 days; type: functional; in short: as §1
Mus musculus [15] = test: Activity against chemically-induced skin papillomas in Swiss albino mouse assessed as change in total papilloma diameter at 10 mg/kg/day, ip administered five times per week for 2 weeks measured on day 14; type: functional; conditions: route intraperitoneal

Structure (SMILES) | Activity (Mus musculus [1]) | Cultures with keratinized lesions (Hamster [2]) | Activity (Hamster [3]) | Activity [4] | Activity [5] | Activity [6] | Activity [7] | other results
CC1=C(CC/C(C)=C/C=C/C(C)=C/C(=O)O)C(C)(C)CCC1 | -33% | 0% | 25% | 106% | 115% | 82% | 1% | Activity (Mus musculus [8]): Active; Activity (Mus musculus [9]): Active
COC(=O)/C=C(\C)CC/C=C(C)/C=C/c1c(C)cc(C)c(Cl)c1C | 29% |  |  |  |  |  |  | 
COc1cc(C)c(/C=C/C(C)=C/CC/C(C)=C/C(=O)O)c(C)c1C | -17% | 44% | 86% |  |  |  |  | Activity (Mus musculus [10]): -66%; Activity (Hamster [11]): 0%
CCOC(=O)/C=C(C)/C=C/C=C(C)/C=C/C1=C(C)CCCC1(C)C | -47% | 0% | 0% | 123% | 102% | 57% | 23% | 
COc1cc(C)c(CC/C(C)=C/C=C/C(C)=C/C(=O)O)c(C)c1C | -35% | 63% | 85% |  |  |  |  | Activity (Hamster [11]): 0%
COC(=O)/C=C(\C)CC/C=C(C)/C=C/c1c(C)cc(OC)c(Cl)c1C | 29% |  |  |  |  |  |  | 
COC(=O)/C=C(C)/C=C/C=C(\C)CCc1c(C)cc(N(C)C)cc1C | 20% |  |  |  |  |  |  | 
CC1=C(/C=C/C(C)=C/C=C/C(C)=C/C(=O)O)C(C)(C)CCC1 [TRETINOIN] |  | 0% | 3% |  |  | 100% | 68% | Activity (Mus musculus [12]): -55%; Activity (Hamster [13]): 0%; Activity [14]: 19%
COC(=O)/C=C(C)/C=C/C=C(C)/C=C/C1=C(C)CCCC1(C)C [RETINOIC ACID METHYL ESTER] |  | 0% | 0% | 126% | 75% | 25% | 8% | 
COC(=O)/C=C(C)/C=C/C=C(\C)CCc1c(C)cc(OC)c(Cl)c1C | 1% |  |  |  |  |  |  | 
CC(/C=C/C1C(C)CCCC1(C)C)=C\C=C\C(C)=C\C(=O)O (stereo not drawn) |  | 0% | 0% |  |  |  |  | Activity (Mus musculus [15]): -9%; Activity (Hamster [13]): 6%
CCOC(=O)CC(C)/C=C/C=C(C)/C=C/C1=C(C)CCCC1(C)C (stereo not drawn) |  | 12% | 83% | 69% | 13% | 12% | 12% | Activity (Mus musculus [10]): -14%; Activity (Mus musculus [8]): Active; Activity (Mus musculus [9]): Active
COC(=O)/C=C(\C)CC/C=C(C)/C=C/C1=C(C)CCCC1(C)C | -13% | 24% | 83% | 21% | 5% | 9% | 3% | Activity (Mus musculus [8]): Active; Activity (Mus musculus [9]): Active
CC1=C(/C=C/C(C)C/C=C/C(C)=C/C(=O)O)C(C)(C)CCC1 (racemic) |  | 52% | 96% | 118% | 29% | 28% | 3% | Activity (Mus musculus [8]): Active; Activity (Mus musculus [9]): Active
CC1=C(CC/C(C)=C/C=C/C(C)=C\C(=O)O)C(C)(C)CCC1 | -28% |  |  |  |  |  |  | 
COc1cc(C)c(/C=C/C(C)=C/C=C/C(C)=C/C(=O)O)c(C)c1C [ACITRETIN] |  | 0% | 35% |  |  |  |  | Activity (Mus musculus [15]): -43%; Activity (Hamster [13]): 100%; Activity (Hamster [11]): 0%

From ChEMBL document CHEMBL3243931, “Dihydroretinoic acids and their derivatives. Synthesis and biological activity” (1977)
